Measurements reported in ChEMBL document CHEMBL3124806, “Imidazopyridine-fused [1,3]-diazepinones: synthesis and antiproliferative activity” (Eur J Med Chem, 2014).

Experiments:
Type in all cases: functional
[1] = Cytotoxicity against human UACC257 cells assessed as cell growth at 10 uM after 48 hrs by SRB assay relative to untreated control; details: UACC-257, 48 h, read-out: Activity
How it was run: (§1)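 NCI-60 single-dose screen. Compounds were added to the cultures at 10 μM and incubated for 48 h. The end point was sulforhodamine B protein staining read spectrophotometrically. Growth is reported as percent of untreated control cells.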

[2] = tested on: HOP-92; test: Cytotoxicity against human HOP92 cells assessed as cell growth at 10 uM after 48 hrs by SRB assay relative to untreated control; details: HOP-92, 48 h, read-out: Activity
How it was run: (§2)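 NCI-60 panel screen at a single concentration of 10 μM with 48 h incubation. Cell density measured by sulforhodamine B protein-binding dye and read spectrophotometrically. Growth expressed as percent of untreated control cells.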

[3] = tested on: SF-539; test: Cytotoxicity against human SF539 cells assessed as cell growth at 10 uM after 48 hrs by SRB assay relative to untreated control; details: SF-539, 48 h, read-out: Activity
How it was run: (§3)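 NCI-60 one-dose screen: each agent added at 10 µM, cultures incubated 48 h. Endpoint by sulforhodamine B protein-binding dye read spectrophotometrically; growth expressed as percent of untreated control cells.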

[4] = Cytotoxicity against human UO31 cells assessed as cell growth at 10 uM after 48 hrs by SRB assay relative to untreated control; details: UO-31, 48 h, read-out: Activity; how it was run: as §1
[5] = tested on: Malme-3M; test: Cytotoxicity against human MALME-3M cells assessed as cell growth at 10 uM after 48 hrs by SRB assay relative to untreated control; details: read-out: Activity; how it was run: as §2
[6] = tested on: K562; test: Cytotoxicity against human K562 cells assessed as cell growth at 10 uM after 48 hrs by SRB assay relative to untreated control; details: K562, 48 h, read-out: Activity; how it was run: as §2
[7] = tested on: HCT-15; test: Cytotoxicity against human HCT15 cells assessed as cell growth at 10 uM after 48 hrs by SRB assay relative to untreated control; details: HCT-15, 48 h, read-out: Activity; how it was run: as §2
[8] = tested on: RPMI-8226; test: Cytotoxicity against human RPMI8226 cells assessed as cell growth at 10 uM after 48 hrs by SRB assay relative to untreated control; details: RPMI-8226, 48 h, read-out: Activity; how it was run: as §3
[9] = tested on: LOX IMVI; test: Cytotoxicity against human LOXIMVI cells assessed as cell growth at 10 uM after 48 hrs by SRB assay relative to untreated control; details: read-out: Activity; how it was run: as §2
[10] = tested on: T47D; test: Cytotoxicity against human T47D cells assessed as cell growth at 10 uM after 48 hrs by SRB assay relative to untreated control; details: read-out: Activity; how it was run: as §1
[11] = tested on: M14; test: Cytotoxicity against human M14 cells assessed as cell growth at 10 uM after 48 hrs by SRB assay relative to untreated control; details: M14, 48 h, read-out: Activity; how it was run: as §2
[12] = tested on: OVCAR-8; test: Cytotoxicity against human OVCAR8 cells assessed as cell growth at 10 uM after 48 hrs by SRB assay relative to untreated control; details: OVCAR-8, 48 h, read-out: Activity; how it was run: as §3
[13] = tested on: SF-295; test: Cytotoxicity against human SF295 cells assessed as cell growth at 10 uM after 48 hrs by SRB assay relative to untreated control; details: SF-295, 48 h, read-out: Activity; how it was run: as §3
[14] = tested on: MDA-MB-435; test: Cytotoxicity against human MDA-MB-435 cells assessed as cell growth at 10 uM after 48 hrs by SRB assay relative to untreated control; details: MDA-MB-435, 48 h, read-out: Activity; how it was run: as §3
[15] = tested on: CCRF-CEM; test: Cytotoxicity against human CCRF-CEM cells assessed as cell growth at 10 uM after 48 hrs by SRB assay relative to untreated control; details: read-out: Activity; how it was run: as §2
[16] = tested on: SK-OV-3; test: Cytotoxicity against human SKOV3 cells assessed as cell growth at 10 uM after 48 hrs by SRB assay relative to untreated control; details: SK-OV-3, 48 h, read-out: Activity; how it was run: as §1
[17] = tested on: IGROV-1; test: Cytotoxicity against human IGROV1 cells assessed as cell growth at 10 uM after 48 hrs by SRB assay relative to untreated control; details: IGROV-1, 48 h, read-out: Activity; how it was run: as §2
[18] = tested on: OVCAR-3; test: Cytotoxicity against human OVCAR3 cells assessed as cell growth at 10 uM after 48 hrs by SRB assay relative to untreated control; details: OVCAR-3, 48 h, read-out: Activity; how it was run: as §3
[19] = tested on: SW-620; test: Cytotoxicity against human SW620 cells assessed as cell growth at 10 uM after 48 hrs by SRB assay relative to untreated control; details: SW-620, 48 h, read-out: Activity; how it was run: as §1
[20] = tested on: MOLT-4; test: Cytotoxicity against human MOLT4 cells assessed as cell growth at 10 uM after 48 hrs by SRB assay relative to untreated control; details: MOLT-4, 48 h, read-out: Activity; how it was run: as §3
[21] = tested on: MCF7; test: Cytotoxicity against human MCF7 cells assessed as cell growth at 10 uM after 48 hrs by SRB assay relative to untreated control; details: MCF7, 48 h, read-out: Activity; how it was run: as §2
[22] = tested on: CAKI-1; test: Cytotoxicity against human Caki1 cells assessed as cell growth at 10 uM after 48 hrs by SRB assay relative to untreated control; details: CAKI-1, 48 h, read-out: Activity; how it was run: as §2
[23] = tested on: BT-549; test: Cytotoxicity against human BT549 cells assessed as cell growth at 10 uM after 48 hrs by SRB assay relative to untreated control; details: BT-549, 48 h, read-out: Activity; how it was run: as §2
[24] = tested on: U-251; test: Cytotoxicity against human U251 cells assessed as cell growth at 10 uM after 48 hrs by SRB assay relative to untreated control; details: U-251, 48 h, read-out: Activity; how it was run: as §1
[25] = tested on: ACHN; test: Cytotoxicity against human ACHN cells assessed as cell growth at 10 uM after 48 hrs by SRB assay relative to untreated control; details: read-out: Activity; how it was run: as §2
[26] = tested on: TK-10; test: Cytotoxicity against human TK10 cells assessed as cell growth at 10 uM after 48 hrs by SRB assay relative to untreated control; details: TK-10, 48 h, read-out: Activity; how it was run: as §1
[27] = tested on: 786-0; test: Cytotoxicity against human […] cells assessed as cell growth at 10 uM after 48 hrs by SRB assay relative to untreated control; details: 786-0, 48 h, read-out: Activity; how it was run: as §2
[28] = tested on: HT-29; test: Cytotoxicity against human HT-29 cells assessed as cell growth at 10 uM after 48 hrs by SRB assay relative to untreated control; details: HT-29, 48 h, read-out: Activity; how it was run: as §2
[29] = tested on: SNB-19; test: Cytotoxicity against human SNB19 cells assessed as cell growth at 10 uM after 48 hrs by SRB assay relative to untreated control; details: SNB-19, 48 h, read-out: Activity; how it was run: as §1
[30] = tested on: NCI-H322M; test: Cytotoxicity against human NCI-H322M cells assessed as cell growth at 10 uM after 48 hrs by SRB assay relative to untreated control; details: read-out: Activity; how it was run: as §3
[31] = tested on: SF-268; test: Cytotoxicity against human SF268 cells assessed as cell growth at 10 uM after 48 hrs by SRB assay relative to untreated control; details: SF-268, 48 h, read-out: Activity; how it was run: as §3
[32] = tested on: NCI-H226; test: Cytotoxicity against human NCI-H226 cells assessed as cell growth at 10 uM after 48 hrs by SRB assay relative to untreated control; details: NCI-H226, 48 h, read-out: Activity; how it was run: as §3

Cc1ccc(C2=Nc3nc4ccccn4c3C(=O)[C@H](Cc3ccccc3)N2)cc1
growth at 10 µM [1]: 91.1% | growth at 10 µM [2]: 88.3% | growth at 10 µM [3]: 98.8% | growth at 10 µM [4]: 77% | growth at 10 µM [5]: 99.9% | growth at 10 µM [6]: 87.9% | growth at 10 µM [7]: 78% | growth at 10 µM [8]: 107% | growth at 10 µM [9]: 85.8% | growth at 10 µM [10]: 96.5% | growth at 10 µM [11]: 97.7% | growth at 10 µM [12]: 92.9% | growth at 10 µM [13]: 84% | growth at 10 µM [14]: 46.8% | growth at 10 µM [15]: 103% | growth at 10 µM [16]: 109% | growth at 10 µM [17]: 89.1% | growth at 10 µM [18]: 99.3% | growth at 10 µM [19]: 102% | growth at 10 µM [20]: 92.8% | growth at 10 µM [21]: 76.2% | growth at 10 µM [22]: 76.8% | growth at 10 µM [23]: 88.3% | growth at 10 µM [24]: 99.3% | growth at 10 µM [25]: 92.1% | growth at 10 µM [26]: 135% | growth at 10 µM [27]: 106% | growth at 10 µM [28]: 114% | growth at 10 µM [29]: 96.4% | growth at 10 µM [30]: 104% | growth at 10 µM [31]: 97.4% | growth at 10 µM [32]: 88.2%
